In data set [1] the target is 5-hydroxytryptamine receptor 2A (Homo sapiens) (UniProt P28223). The data set can be described thus: Dissociation equilibrium constant against the vascular 5-hydroxytryptamine 2A receptor in the rabbit […] aorta. In kind it is tissue-based. The settings on record: Oryctolagus cuniculus, target entry is the homologue from another species.
In data set [2] the target is T1, 5-hydroxytryptamine receptor 2C (Rattus norvegicus, UniProt P08909).
T1 sequence (P08909 whole entry): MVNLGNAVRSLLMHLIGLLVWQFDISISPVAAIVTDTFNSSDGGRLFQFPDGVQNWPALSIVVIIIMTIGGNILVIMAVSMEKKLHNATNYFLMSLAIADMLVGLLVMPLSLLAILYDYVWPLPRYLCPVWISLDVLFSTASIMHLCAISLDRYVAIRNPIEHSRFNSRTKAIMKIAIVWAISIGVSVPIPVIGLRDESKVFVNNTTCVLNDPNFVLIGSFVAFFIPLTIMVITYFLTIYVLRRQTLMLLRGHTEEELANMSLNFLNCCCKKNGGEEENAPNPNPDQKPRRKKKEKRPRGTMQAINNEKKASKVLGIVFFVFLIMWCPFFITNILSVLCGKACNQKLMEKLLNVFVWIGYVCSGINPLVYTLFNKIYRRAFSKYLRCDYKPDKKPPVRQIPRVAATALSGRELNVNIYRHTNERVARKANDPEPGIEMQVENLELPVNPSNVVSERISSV
Briefly: Affinity pKi for 5-hydroxytryptamine 2C receptor was measured in rat cortex homogenates. In kind it is tissue-based. The gist of the method:
(§1)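 Competition binding with rat cortex homogenate: radioligand near its KD plus a wide range of test drug concentrations in duplicate, 30 min at 27 °C. Buffer 50 mM TRIS-HCl, 5 mM CaCl₂, 0.1% (w/v) ascorbate, 10 mM pargyline. Nonspecific binding defined with excess cold 5HT. Rapid filtration with ice-cold buffer wash, liquid scintillation count. pKi is the mean of at least three estimates.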

In data set [3] the target is Histamine H1 receptor (Homo sapiens) (UniProt P35367). The data set can be described thus: The dissociation equilibrium constant (pKB=-log KB) of compound was determined against the Histamine H1 receptor in the rabbit thoracic aorta. The data set is classed as tissue-based. The settings on record: Oryctolagus cuniculus, target entry is the homologue from another species.

The target in data set [4] is T2, Adrenergic receptor alpha-1 (Rattus norvegicus, UniProt P15823+P23944+P43140).
T2 sequence (P15823 whole entry): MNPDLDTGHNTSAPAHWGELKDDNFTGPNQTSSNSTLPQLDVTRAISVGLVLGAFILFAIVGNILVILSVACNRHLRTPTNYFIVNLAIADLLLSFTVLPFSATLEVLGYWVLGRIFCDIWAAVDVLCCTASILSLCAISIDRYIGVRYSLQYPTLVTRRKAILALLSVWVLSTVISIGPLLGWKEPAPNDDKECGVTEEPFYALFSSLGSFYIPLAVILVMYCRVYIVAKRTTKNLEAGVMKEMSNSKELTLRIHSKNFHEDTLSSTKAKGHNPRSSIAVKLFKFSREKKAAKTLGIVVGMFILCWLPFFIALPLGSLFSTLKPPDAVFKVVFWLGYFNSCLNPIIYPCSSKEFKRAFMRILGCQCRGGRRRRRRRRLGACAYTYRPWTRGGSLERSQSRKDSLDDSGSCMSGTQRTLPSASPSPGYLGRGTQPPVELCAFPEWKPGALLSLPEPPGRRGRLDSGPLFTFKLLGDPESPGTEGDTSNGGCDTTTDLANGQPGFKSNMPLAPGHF
T2 sequence (P23944 whole entry): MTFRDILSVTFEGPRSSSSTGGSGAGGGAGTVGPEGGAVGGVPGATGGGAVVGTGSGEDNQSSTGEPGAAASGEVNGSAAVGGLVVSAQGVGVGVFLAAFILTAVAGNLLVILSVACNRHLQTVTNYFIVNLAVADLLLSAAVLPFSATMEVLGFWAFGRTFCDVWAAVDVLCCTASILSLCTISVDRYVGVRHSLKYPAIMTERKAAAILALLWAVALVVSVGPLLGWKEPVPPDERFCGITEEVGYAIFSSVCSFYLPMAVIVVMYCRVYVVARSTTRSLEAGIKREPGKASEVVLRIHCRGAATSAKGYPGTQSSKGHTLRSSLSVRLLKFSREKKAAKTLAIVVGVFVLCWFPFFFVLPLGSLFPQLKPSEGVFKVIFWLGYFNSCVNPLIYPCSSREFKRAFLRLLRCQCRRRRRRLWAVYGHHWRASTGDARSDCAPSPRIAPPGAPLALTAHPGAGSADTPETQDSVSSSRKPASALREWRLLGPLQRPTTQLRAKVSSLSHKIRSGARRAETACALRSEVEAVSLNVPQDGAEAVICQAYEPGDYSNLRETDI
T2 sequence (P43140 whole entry): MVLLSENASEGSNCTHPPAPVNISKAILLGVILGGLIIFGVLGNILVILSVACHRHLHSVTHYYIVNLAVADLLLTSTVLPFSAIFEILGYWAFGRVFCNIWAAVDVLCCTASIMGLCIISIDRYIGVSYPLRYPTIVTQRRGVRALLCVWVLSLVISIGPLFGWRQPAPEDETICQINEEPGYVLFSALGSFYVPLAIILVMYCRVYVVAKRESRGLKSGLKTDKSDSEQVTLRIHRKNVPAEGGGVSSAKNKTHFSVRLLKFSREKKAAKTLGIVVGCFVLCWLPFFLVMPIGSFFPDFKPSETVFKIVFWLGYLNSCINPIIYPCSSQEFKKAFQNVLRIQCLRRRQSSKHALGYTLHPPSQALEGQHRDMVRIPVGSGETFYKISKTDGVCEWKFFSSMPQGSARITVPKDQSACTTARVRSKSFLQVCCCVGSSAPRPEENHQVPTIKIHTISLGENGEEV
The data set can be described thus: Affinity pKi for Alpha-1 adrenergic receptor was measured in rat cortex homogenates. In kind it is tissue-based. In a few lines: as §1

The target in data set [5] is Adrenergic receptor alpha-2 (Homo sapiens) (UniProt P08913+P18825+P18089). The data set can be described thus: The dissociation equilibrium constant (pKB=-log KB) of compound was determined against the Alpha-2 adrenergic receptor. The settings on record: Oryctolagus cuniculus. The data set is classed as protein assay.
Data set [6] addresses Adrenergic receptor alpha-1 (Homo sapiens) (UniProt P35348+P25100+P35368). Briefly: The dissociation equilibrium constant (pKB=-log KB) of compound was determined against the Alpha-1 adrenergic receptor in the rabbit thoracic aorta. In kind it is tissue-based. The conditions noted are these: Oryctolagus cuniculus, target entry is the homologue from another species. In a few lines:
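Rabbit thoracic aorta rings (3 mm) given pargyline 500 μM for 30 min and tensioned twice to 3.0 g. L-phenylephrine 10 μM checks viability and gives the reference contracture. After washout, test compound at 30 μM for 60 min, then a cumulative L-phenylephrine curve.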

Data set [7] deals with 5-hydroxytryptamine receptor 7 (Homo sapiens) (UniProt P34969). The data set can be described thus: The dissociation equilibrium constant (pKB=-log KB) of compound was determined against the vascular 5-hydroxytryptamine 7 receptor in the endothelium denuded rabbit jugular vein. The conditions noted are these: Oryctolagus cuniculus; target entry is the homologue from another species.

A short description of data set [8]: The dissociation equilibrium constant (pKB=-log KB) of compound was determined against the Muscarinic acetylcholine receptor M3 in the guinea pig trachea. The settings on record: Cavia porcellus.
Data set [9] concerns the target 5-hydroxytryptamine receptor 2A (Rattus norvegicus, UniProt P14842). The data set can be described thus: Affinity pKi for 5-hydroxytryptamine 2A receptor was measured in rat cortex homogenates. The data set is classed as tissue-based. The gist of the method:
as §1

Data set [10] can be described thus: Half life of compound was determined in rat plasma. In kind it is ADME, organism-based.
Data set [11] has as its target D(2) dopamine receptor (Rattus norvegicus, UniProt P61169). The data set can be described thus: Affinity pKi for Dopamine receptor D2 was measured in rat cortex homogenates. The data set is classed as tissue-based. The gist of the method: as §1
Data set [12] has as its target Adrenergic receptor beta (Rattus norvegicus, UniProt P18090+P10608+P26255). Briefly: Affinity pKi for Beta adrenergic receptor was measured in rat cortex homogenates. The gist of the method:
as §1

Chain of 5-hydroxytryptamine receptor 2A (P14842 whole entry): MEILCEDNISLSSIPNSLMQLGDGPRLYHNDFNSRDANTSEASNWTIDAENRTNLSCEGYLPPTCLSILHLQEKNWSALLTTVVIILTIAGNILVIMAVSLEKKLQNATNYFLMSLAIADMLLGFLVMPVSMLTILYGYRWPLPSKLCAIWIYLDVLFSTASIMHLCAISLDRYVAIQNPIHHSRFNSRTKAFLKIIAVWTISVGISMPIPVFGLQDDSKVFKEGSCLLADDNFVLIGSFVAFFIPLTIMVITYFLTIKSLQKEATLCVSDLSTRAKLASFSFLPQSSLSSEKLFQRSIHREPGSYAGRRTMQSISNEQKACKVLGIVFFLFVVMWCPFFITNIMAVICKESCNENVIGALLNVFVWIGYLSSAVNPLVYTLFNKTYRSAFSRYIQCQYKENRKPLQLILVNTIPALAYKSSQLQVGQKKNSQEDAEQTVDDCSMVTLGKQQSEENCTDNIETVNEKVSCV
Chain of 5-hydroxytryptamine receptor 7 (Homo sapiens) (P34969 whole entry): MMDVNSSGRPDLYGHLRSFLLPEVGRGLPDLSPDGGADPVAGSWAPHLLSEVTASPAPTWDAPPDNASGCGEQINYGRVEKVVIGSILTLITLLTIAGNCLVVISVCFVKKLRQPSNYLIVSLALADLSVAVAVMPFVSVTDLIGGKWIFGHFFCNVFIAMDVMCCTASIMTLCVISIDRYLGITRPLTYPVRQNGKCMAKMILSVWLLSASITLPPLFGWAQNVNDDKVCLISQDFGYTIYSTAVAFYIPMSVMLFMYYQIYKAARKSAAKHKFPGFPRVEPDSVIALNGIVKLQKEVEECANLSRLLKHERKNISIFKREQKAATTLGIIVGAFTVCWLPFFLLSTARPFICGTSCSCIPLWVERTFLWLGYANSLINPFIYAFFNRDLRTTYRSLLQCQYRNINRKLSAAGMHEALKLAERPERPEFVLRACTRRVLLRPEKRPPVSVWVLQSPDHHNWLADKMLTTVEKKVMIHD
Chain of Histamine H1 receptor (Homo sapiens) (P35367 whole entry): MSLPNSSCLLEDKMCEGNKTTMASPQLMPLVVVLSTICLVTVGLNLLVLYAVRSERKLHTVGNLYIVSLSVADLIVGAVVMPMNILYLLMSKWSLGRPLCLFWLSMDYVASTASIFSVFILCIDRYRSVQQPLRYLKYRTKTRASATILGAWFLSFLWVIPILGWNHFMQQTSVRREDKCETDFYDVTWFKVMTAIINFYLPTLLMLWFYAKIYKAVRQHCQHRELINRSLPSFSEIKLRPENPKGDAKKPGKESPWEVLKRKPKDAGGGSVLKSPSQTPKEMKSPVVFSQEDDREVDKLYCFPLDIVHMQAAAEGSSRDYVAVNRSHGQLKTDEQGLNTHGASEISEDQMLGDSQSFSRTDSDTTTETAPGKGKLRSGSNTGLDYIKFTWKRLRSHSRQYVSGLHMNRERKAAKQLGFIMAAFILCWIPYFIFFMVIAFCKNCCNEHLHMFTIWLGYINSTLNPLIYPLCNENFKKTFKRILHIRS
Chain of D(2) dopamine receptor (P61169 whole entry): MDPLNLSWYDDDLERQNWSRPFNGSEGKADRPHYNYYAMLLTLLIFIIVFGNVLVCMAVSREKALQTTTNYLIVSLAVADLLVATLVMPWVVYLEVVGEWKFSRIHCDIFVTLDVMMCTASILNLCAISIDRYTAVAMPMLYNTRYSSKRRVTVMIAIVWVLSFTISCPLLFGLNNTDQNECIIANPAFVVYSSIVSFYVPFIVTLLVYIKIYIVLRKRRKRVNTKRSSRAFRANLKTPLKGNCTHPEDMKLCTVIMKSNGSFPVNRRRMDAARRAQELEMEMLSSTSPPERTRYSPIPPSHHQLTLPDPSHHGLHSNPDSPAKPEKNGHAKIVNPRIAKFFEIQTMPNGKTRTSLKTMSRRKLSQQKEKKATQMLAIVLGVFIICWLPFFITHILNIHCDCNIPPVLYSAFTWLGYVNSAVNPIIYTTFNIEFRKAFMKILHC
Chain of 5-hydroxytryptamine receptor 2A (Homo sapiens) (P28223 whole entry): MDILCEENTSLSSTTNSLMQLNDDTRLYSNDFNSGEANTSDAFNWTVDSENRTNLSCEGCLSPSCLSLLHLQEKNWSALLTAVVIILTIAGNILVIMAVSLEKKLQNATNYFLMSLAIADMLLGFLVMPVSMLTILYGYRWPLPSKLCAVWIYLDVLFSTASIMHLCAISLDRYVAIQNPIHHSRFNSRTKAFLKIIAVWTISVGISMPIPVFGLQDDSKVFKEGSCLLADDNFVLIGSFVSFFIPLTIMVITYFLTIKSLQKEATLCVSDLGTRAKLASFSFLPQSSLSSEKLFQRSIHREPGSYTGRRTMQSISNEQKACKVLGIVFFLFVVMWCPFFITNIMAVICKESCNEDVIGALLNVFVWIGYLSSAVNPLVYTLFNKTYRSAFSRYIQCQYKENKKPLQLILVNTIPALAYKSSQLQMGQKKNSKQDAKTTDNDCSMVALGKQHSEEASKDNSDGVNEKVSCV

As for `CCOC(=O)c1[nH]c2ccc(CCN3C(=O)CNC3=O)cc2c1CCN(C)C`, the pKB (usually the KB on a negative log10 scale, so that one unit is a factor of ten) is 5.8 in [1]; less than 5 in [3]; less than 5 in [5]; 5.43 in [6]; 5.5 in data set [7]; less than 5 in data set [8]. The Ki (commonly the dissociation constant of the complex between target and ligand, obtained from inhibition or displacement) in [2] is 5.5 µM; in [9] it was 7.94 µM; in [11], 10.7 µM. In addition, the “Log Ki” value in data set [4] is recorded as -4.95; in data set [12], -4.34. Further, in data set [10], the half-life – broadly, how long it takes for the measured level to halve – turned out to be 15 min.
